In ChEMBL document CHEMBL1629654, “Breakthrough Aspergillus fumigatus and Candida albicans double infection during caspofungin treatment: laboratory characteristics and implication for susceptibility testing” (2009):
Values after ≈ are worked out from the molar mass of the structure shown. Active and inactive are the calls of the source. The rule behind the calls is not given here.

Columns and labels:
Candida albicans [1] = assay: Antimicrobial activity against Candida albicans after 48 hrs by NCCLS microdilution method; type: functional
Candida tropicalis = assay: Antimicrobial activity against Candida tropicalis after 48 hrs by 50% endpoint M27-A2 method; type: functional
Candida albicans [2] = assay: Antimicrobial activity against Candida albicans isolate S at 5 ug/ml grown on RPMI 1640 medium after 48 hrs by disk diffusion method; type: functional
Outline: (§1)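 Disk diffusion on 90-mm RPMI 1640 with 2% glucose agar or on Mueller-Hinton agar. Plates were swabbed in three directions with a yeast suspension of 1–5 × 10^6 cells/ml. Paper disks (6 mm) held 1, 5 or 25 µg drug. Zone diameters were read at 24 and 48 h; values are means of two experiments.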

Candida albicans [3] = assay: Antimicrobial activity against Candida albicans isolate C at 1 ug/ml after 48 hrs by agar dilution method; type: functional, organism-based
Outline: (§2)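 Agar dilution on Sabouraud agar with caspofungin at 0, 0.5, 1 and 2 per ml. Isolates were subcultured 2 days on CHROMagar. Suspensions of 1×10^6 to 5×10^6 CFU/ml in sterile water were diluted 1,500-fold, and approximately 3 to 15 cells were spread per agar surface. Growth or no growth was scored, with repeated testing.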

Candida albicans [4] = assay: Antimicrobial activity against Candida albicans isolate S obtained from blood culture of patient 4 days after admission by EUCAST microdilution method; type: functional; conditions: 96 h
Outline: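 EUCAST broth microdilution, plates read spectrophotometrically at 490 nm. MIC is the lowest dilution giving 50% growth inhibition. C. krusei […] control included in each run.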

Candida albicans [5] = assay: Antimicrobial activity against Candida albicans isolate C at 0.5 ug/ml after 48 hrs by agar dilution method; type: functional, organism-based
Outline: (§3)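 Sabouraud agar wells contained caspofungin 0, 0.5, 1 or 2 µg/ml, or anidulafungin 0, 0.003, 0.125 or 0.5 µg/ml. Isolates were subcultured 2 days on CHROMagar. Suspensions of 1–5 × 10^6 CFU/ml in sterile water were diluted 1,500-fold, and 5 µl (about 3–15 cells) was spread per well. Growth was scored.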

Candida albicans [6] = assay: Antimicrobial activity against Candida albicans isolate R at 5 ug/ml grown on RPMI 1640 medium after 24 hrs by disk diffusion method; type: functional; outline: as §1
Candida albicans [7] = assay: Antimicrobial activity against Candida albicans isolate R at 25 ug/ml grown on RPMI 1640 medium after 24 hrs by disk diffusion method; type: functional; outline: as §1
Candida albicans [8] = assay: Antimicrobial activity against Candida albicans isolate S at 1 ug/ml grown on Muller-Hinton agar medium after 48 hrs by disk diffusion method; type: functional; outline: as §1
Nakaseomyces glabratus [9] = assay: Antimicrobial activity against Candida glabrata after 48 hrs by NCCLS microdilution method; type: functional
Candida parapsilosis [10] = assay: Antimicrobial activity against Candida parapsilosis after 24 hrs by M27-A3 method; type: functional; conditions: Lodderomyces parapsilosis
Pichia kudriavzevii [11] = assay: Antimicrobial activity against Candida krusei after 48 hrs by NCCLS microdilution method; type: functional
Candida albicans [12] = assay: Antimicrobial activity against Candida albicans after 48 hrs by 80% endpoint M27-A2 method; type: functional
Candida albicans [13] = assay: Antimicrobial activity against Candida albicans isolate S at 1 ug/ml grown on RPMI 1640 medium after 48 hrs by disk diffusion method; type: functional; outline: as §1
Candida albicans [14] = assay: Antimicrobial activity against Candida albicans isolate S at 25 ug/ml grown on RPMI 1640 medium after 24 hrs by disk diffusion method; type: functional; outline: as §1
Clavispora lusitaniae = assay: Antimicrobial activity against Candida lusitaniae after 48 hrs by NCCLS microdilution method; type: functional
Pichia kudriavzevii [15] = assay: Antimicrobial activity against Candida krusei after 24 hrs by M27-A3 method; type: functional
Candida albicans [16] = assay: Antimicrobial activity against Candida albicans isolate S at 1 ug/ml grown on RPMI 1640 medium after 24 hrs by disk diffusion method; type: functional; outline: as §1
Candida parapsilosis [17] = assay: Antimicrobial activity against Candida parapsilosis after 48 hrs by 80% endpoint M27-A method; conditions: Lodderomyces parapsilosis
Nakaseomyces glabratus [18] = assay: Antimicrobial activity against Candida glabrata after 48 hrs by broth microdilution method; type: functional
Nakaseomyces glabratus [19] = assay: Antimicrobial activity against Candida glabrata after 48 hrs by 80% endpoint M27-A2 method; type: functional
Candida albicans [20] = assay: Antimicrobial activity against Candida albicans isolate C after 24 hrs by microdilution method; type: functional
Outline: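 Broth microdilution in microtiter plates, read spectrophotometrically at 490 nm. MIC taken as the lowest drug dilution giving 50% growth inhibition. C. krusei […] run as control in each run. Read at 24 h and 48 h; trailing growth noted at 48 h.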

Candida albicans [21] = assay: Antimicrobial activity against Candida albicans isolate C after 48 hrs by Etest; type: functional
Outline: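 Etest on RPMI 1640 agar with 2% glucose, run per the manufacturer's instructions. Index and control clinical blood isolates were tested in parallel.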

Candida albicans [22] = assay: Antimicrobial activity against Candida albicans isolate C at 2 ug/ml after 48 hrs by agar dilution method; type: functional, organism-based; outline: as §2
Candida albicans [23] = assay: Antimicrobial activity against Candida albicans after 48 hrs by 50% endpoint M27-A2 method; type: functional
Candida albicans [24] = assay: Antimicrobial activity against Candida albicans obtained from hemodialysis catheter tip 35 days after admission by Etest; type: functional
Outline: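 Etest on RPMI 1640 agar with 2% glucose, performed according to the manufacturer's recommendations.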

Candida albicans [25] = assay: Antimicrobial activity against Candida albicans isolate R at 25 ug/ml grown on Muller-Hinton agar medium after 48 hrs by disk diffusion method; type: functional; outline: as §1
Candida albicans [26] = assay: Antimicrobial activity against Candida albicans isolate S at 25 ug/ml grown on RPMI 1640 medium after 48 hrs by disk diffusion method; type: functional; outline: as §1
Candida parapsilosis [27] = assay: Antimicrobial activity against Candida parapsilosis after 48 hrs by broth microdilution method; type: functional; conditions: Lodderomyces parapsilosis
Candida albicans [28] = assay: Antimicrobial activity against Candida albicans isolate S at 25 ug/ml grown on Muller-Hinton agar medium after 24 hrs by disk diffusion method; type: functional; outline: as §1
Pichia kudriavzevii [29] = assay: Antimicrobial activity against Candida krusei after 48 hrs
Debaryomyces hansenii = assay: Antimicrobial activity against Candida famata after 48 hrs by M27-A method
Candida parapsilosis [30] = assay: Antimicrobial activity against Candida parapsilosis after 48 hrs by NCCLS microdilution method; type: functional; conditions: Lodderomyces parapsilosis
Kluyveromyces marxianus = assay: Antimicrobial activity against Candida kefyr after 48 hrs by 50% endpoint M27-A2 method; type: functional
[31] = test system: Meyerozyma guilliermondii; assay: Antimicrobial activity against Candida guilliermondii after 48 hrs by NCCLS microdilution method; type: functional
Candida albicans [32] = assay: Antimicrobial activity against Candida albicans isolate R at 1 ug/ml after 48 hrs by agar dilution method; type: functional, organism-based; outline: as §2
Candida albicans [33] = assay: Antimicrobial activity against Candida albicans isolate R at 0.5 ug/ml after 48 hrs by agar dilution method; type: functional, organism-based; outline: as §3
Nakaseomyces glabratus [34] = assay: Antimicrobial activity against Candida glabrata after 48 hrs by Etest; type: functional
Candida albicans [35] = assay: Antimicrobial activity against Candida albicans isolate S at 5 ug/ml grown on Muller-Hinton agar medium after 24 hrs by disk diffusion method; type: functional; outline: as §1
Candida albicans [36] = assay: Antimicrobial activity against Candida albicans isolate S at 5 ug/ml grown on Muller-Hinton agar medium after 48 hrs by disk diffusion method; type: functional; outline: as §1
Candida albicans [37] = assay: Antimicrobial activity against Candida albicans isolate R at 1 ug/ml grown on Muller-Hinton agar medium after 48 hrs by disk diffusion method; type: functional; outline: as §1
Pichia kudriavzevii [38] = assay: Antimicrobial activity against Candida krusei after 48 hrs by 80% endpoint M27-A2 method; type: functional

CC[C@H](C)C[C@H](C)CCCCCCCCC(=O)N[C@H]1C[C@@H](O)[C@@H](NCCN)NC(=O)[C@@H]2[C@@H](O)CCN2C(=O)[C@H]([C@H](O)CCN)NC(=O)[C@H]([C@H](O)[C@@H](O)c2ccc(O)cc2)NC(=O)[C@@H]2C[C@@H](O)CN2C(=O)[C@H]([C@@H](C)O)NC1=O [CASPOFUNGIN]
MIC90 (Candida albicans [1]): 0.5 µg/mL (≈ 0.457 µM)
MIC90 (Candida tropicalis): 1 µg/mL (≈ 0.915 µM)
inhibition zone (IZ) (Candida albicans [2]): 21 mm
growth inhibition (GI) (Candida albicans [3]): Active
MIC (Candida albicans [4]): 0.25 µg/mL (≈ 0.229 µM)
growth inhibition (GI) (Candida albicans [5]): Active
inhibition zone (IZ) (Candida albicans [6]): 8.6 mm
inhibition zone (IZ) (Candida albicans [7]): 12.4 mm
inhibition zone (IZ) (Candida albicans [8]): 12.5 mm
MIC90 (Nakaseomyces glabratus [9]): 1 µg/mL (≈ 0.915 µM)
MIC90 (Candida parapsilosis [10]): 1 µg/mL (≈ 0.915 µM)
MIC90 (Pichia kudriavzevii [11]): 1 µg/mL (≈ 0.915 µM)
MIC90 (Candida albicans [12]): 0.5 µg/mL (≈ 0.457 µM)
inhibition zone (IZ) (Candida albicans [13]): 10.5 mm
inhibition zone (IZ) (Candida albicans [14]): 25.3 mm
MIC90 (Clavispora lusitaniae): 2 µg/mL (≈ 1.83 µM)
MIC90 (Pichia kudriavzevii [15]): 0.25 µg/mL (≈ 0.229 µM)
inhibition zone (IZ) (Candida albicans [16]): 10.7 mm
MIC90 (Candida parapsilosis [17]): 2 µg/mL (≈ 1.83 µM)
MIC90 (Nakaseomyces glabratus [18]): 0.5 µg/mL (≈ 0.457 µM)
MIC90 (Nakaseomyces glabratus [19]): 1 µg/mL (≈ 0.915 µM)
MIC (Candida albicans [20]): ≤ 0.06 µg/mL
MIC (Candida albicans [21]): 0.06 µg/mL (≈ 0.0549 µM)
growth inhibition (GI) (Candida albicans [22]): Active
MIC90 (Candida albicans [23]): 0.5 µg/mL (≈ 0.457 µM)
MIC (Candida albicans [24]): 32 µg/mL (≈ 29.3 µM)
inhibition zone (IZ) (Candida albicans [25]): 12.7 mm
inhibition zone (IZ) (Candida albicans [26]): 26.4 mm
MIC90 (Candida parapsilosis [27]): 2 µg/mL (≈ 1.83 µM)
inhibition zone (IZ) (Candida albicans [28]): 23.3 mm
MIC90 (Pichia kudriavzevii [29]): 1 µg/mL (≈ 0.915 µM)
MIC90 (Debaryomyces hansenii): > 8 µg/mL
MIC90 (Candida parapsilosis [30]): 2 µg/mL (≈ 1.83 µM)
MIC90 (Kluyveromyces marxianus): 1 µg/mL (≈ 0.915 µM)
MIC90 [31]: > 16 µg/mL
growth inhibition (GI) (Candida albicans [32]): inactive
growth inhibition (GI) (Candida albicans [33]): inactive
MIC90 (Nakaseomyces glabratus [34]): 0.25 µg/mL (≈ 0.229 µM)
inhibition zone (IZ) (Candida albicans [35]): 19.2 mm
inhibition zone (IZ) (Candida albicans [36]): 20.4 mm
inhibition zone (IZ) (Candida albicans [37]): 6.1 mm
MIC90 (Pichia kudriavzevii [38]): 2 µg/mL (≈ 1.83 µM)
